Data published in ChEMBL document CHEMBL4033793, “Potent and Selective Inhibitors of Human Sirtuin 5” (J Med Chem, 2018).
One block for each compound: values may come before it. Calls of active or inactive are those of the source. No cut-off for these calls is given here. Starred links: 1 amine or outer side, 2 acyl side, 3 side chain; linkers in the order of their positions; H or OH if unused. Positions of bridges follow the written chain, without caps; N, C: chain ends. Non-standard residues stand in square brackets, D forms with d. Residues, ends and D or L forms follow the SMILES beside them. *: point of attachment. X2 = O=C(CCCC[C@@H]1SC[C@@H]2NC(=O)N[C@@H]21)NCCCOCCOCCOCCCN*; X67 = O=C(O)CCNC(=S)NCCCC[C@H](N[*:1])C(=O)[*:2]; X1 = O=C(O)[C@H](CC(=O)*)Sc1ccc2ccccc2c1; Suberoyl = O=C(CCCCCCC(=O)[*:2])[*:1]; β3hR = N=C(N)NCCC[C@H](N)CC(=O)O; Suc = O=C(CCC(=O)[*:2])[*:1]; Bz = O=C(c1ccccc1)*

Tests used:
[1] = target: T1, NAD-dependent protein deacylase sirtuin-5, mitochondrial (Homo sapiens, UniProt Q9NXA8); assay: Inhibition of recombinant human N-terminal His-tagged SIRT5 (34 to 269 residues) expressed in Escherichia coli Transetta(DE3) cells using Benzyl Lys(Succinyl)-AMC substrate after 2 hrs by fluorescence assay
Target sequence in this assay (Q9NXA8 whole entry, the tested form may be a part): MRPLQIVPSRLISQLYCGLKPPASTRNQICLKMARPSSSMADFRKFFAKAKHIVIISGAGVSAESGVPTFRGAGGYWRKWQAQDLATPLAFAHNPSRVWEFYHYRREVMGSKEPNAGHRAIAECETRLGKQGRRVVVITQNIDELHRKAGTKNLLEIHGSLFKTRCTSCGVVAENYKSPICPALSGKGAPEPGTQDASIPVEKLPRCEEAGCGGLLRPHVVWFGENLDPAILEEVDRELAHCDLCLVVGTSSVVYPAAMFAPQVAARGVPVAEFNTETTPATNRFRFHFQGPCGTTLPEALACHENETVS

[2] = target: T1, NAD-dependent protein deacylase sirtuin-5, mitochondrial; assay: Inhibition of human SIRT5
Target sequence in this assay (Q9NXA8 whole entry, the tested form may be a part): as above

[3] = target: NAD-dependent protein deacylase sirtuin-6 (Homo sapiens) (UniProt Q8N6T7); assay: Inhibition of SIRT6 (unknown origin) up to 50 uM using Ac-EALPKK(myristoyl)TGGNH2 as substrate after 6 mins by HPLC analysis
Chain of NAD-dependent protein deacylase sirtuin-6 (Homo sapiens) (Q8N6T7 whole entry): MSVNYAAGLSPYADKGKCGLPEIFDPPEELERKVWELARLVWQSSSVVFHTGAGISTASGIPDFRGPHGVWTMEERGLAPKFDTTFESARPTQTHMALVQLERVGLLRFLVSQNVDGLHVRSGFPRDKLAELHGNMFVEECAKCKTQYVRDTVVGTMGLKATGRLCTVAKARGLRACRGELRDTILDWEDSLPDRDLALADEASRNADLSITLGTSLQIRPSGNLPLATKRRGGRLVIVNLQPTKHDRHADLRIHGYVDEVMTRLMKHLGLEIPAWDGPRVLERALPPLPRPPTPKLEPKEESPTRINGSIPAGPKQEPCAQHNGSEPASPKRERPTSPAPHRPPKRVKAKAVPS
Outline: (§1)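 HPLC activity assay at 37°C with 0 or 50 µM inhibitor, 500 µM NAD+, 5% DMSO, 0.1 µM enzyme and 50 µM substrate, in 20 mM Tris, 150 mM NaCl, 5 mM MgCl2, pH 7.8. Incubation 8 min for SIRT1-3 and 6 min for SIRT6. Stopped with TFA-water (1:9), then analysed by reversed-phase HPLC with detection at 260 nm.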

[4] = target: T2, NAD-dependent protein deacetylase sirtuin-2 (Homo sapiens) (UniProt Q8IXJ6); assay: Inhibition of SIRT2 (unknown origin) up to 50 uM using Bz-GVLK(acetyl)EYGV-NH2 as substrate after 8 mins by HPLC analysis; outline: as §1
T2 sequence (whole entry): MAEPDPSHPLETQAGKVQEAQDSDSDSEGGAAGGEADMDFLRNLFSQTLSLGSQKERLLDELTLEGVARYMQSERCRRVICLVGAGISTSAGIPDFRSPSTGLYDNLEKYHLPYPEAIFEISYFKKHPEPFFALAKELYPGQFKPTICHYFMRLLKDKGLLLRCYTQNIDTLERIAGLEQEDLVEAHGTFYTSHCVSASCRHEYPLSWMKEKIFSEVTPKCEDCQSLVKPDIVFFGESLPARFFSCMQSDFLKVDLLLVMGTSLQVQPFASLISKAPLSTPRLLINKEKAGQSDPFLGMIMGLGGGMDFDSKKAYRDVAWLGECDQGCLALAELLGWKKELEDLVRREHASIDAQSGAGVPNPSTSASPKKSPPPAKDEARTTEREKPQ

[5] = target: T1, NAD-dependent protein deacylase sirtuin-5, mitochondrial; assay: Binding affinity to human N-terminal biotinylated SIRT5 by surface plasmon resonance spectroscopy
Outline: (§2)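 Surface plasmon resonance: N-terminally biotinylated Sirt5 (biotinylated via Trypsiligase) immobilized on a streptavidin-coated sensor chip at about 1800 RU. Biotinylated ligand injected at 50 nM in PBS (4 mM KH2PO4, 16 mM Na2HPO4, 115 mM NaCl, pH 7.4). Kinetic constants and affinity obtained by fitting to a 1:1 Langmuir binding model.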
Target sequence in this assay (Q9NXA8 whole entry, the tested form may be a part): as the sequence (Q9NXA8 whole entry, the tested form may be a part) above

[6] = target: T1, NAD-dependent protein deacylase sirtuin-5, mitochondrial; assay: Inhibition of human recombinant N-terminal Strep2-tagged SIRT5 expressed in Escherichia coli BL21 (DE3) using Abz-GVLK(glutaryl)AY(NO2)GV-NH2 as substrate in presence of NAD+ by fluorescence assay
Target sequence in this assay (Q9NXA8 whole entry, the tested form may be a part): as above

[7] = target: T3, NAD-dependent protein deacetylase sirtuin-3, mitochondrial (Homo sapiens) (UniProt Q9NTG7); assay: Inhibition of SIRT3 (unknown origin) up to 50 uM using Bz-GVLK(acetyl)EYGV-NH2 as substrate after 8 mins by HPLC analysis; outline: as §1
T3 sequence (whole entry): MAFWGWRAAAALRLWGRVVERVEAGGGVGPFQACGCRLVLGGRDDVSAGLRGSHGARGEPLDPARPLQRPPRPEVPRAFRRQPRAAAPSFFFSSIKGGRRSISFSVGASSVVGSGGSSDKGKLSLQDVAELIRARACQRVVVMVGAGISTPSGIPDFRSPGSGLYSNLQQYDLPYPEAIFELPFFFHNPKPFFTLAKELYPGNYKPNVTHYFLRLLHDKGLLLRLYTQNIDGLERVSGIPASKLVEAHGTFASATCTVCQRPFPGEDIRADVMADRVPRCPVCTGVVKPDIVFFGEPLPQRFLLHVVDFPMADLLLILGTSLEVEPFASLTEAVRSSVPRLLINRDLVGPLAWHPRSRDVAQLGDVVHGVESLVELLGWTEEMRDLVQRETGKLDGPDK

[8] = target: T4, NAD-dependent protein deacetylase sirtuin-1 (Homo sapiens) (UniProt Q96EB6); assay: Inhibition of SIRT1 (unknown origin) up to 50 uM using Bz-GVLK(acetyl)EYGV-NH2 as substrate after 8 mins by HPLC analysis; outline: as §1
T4 sequence (whole entry): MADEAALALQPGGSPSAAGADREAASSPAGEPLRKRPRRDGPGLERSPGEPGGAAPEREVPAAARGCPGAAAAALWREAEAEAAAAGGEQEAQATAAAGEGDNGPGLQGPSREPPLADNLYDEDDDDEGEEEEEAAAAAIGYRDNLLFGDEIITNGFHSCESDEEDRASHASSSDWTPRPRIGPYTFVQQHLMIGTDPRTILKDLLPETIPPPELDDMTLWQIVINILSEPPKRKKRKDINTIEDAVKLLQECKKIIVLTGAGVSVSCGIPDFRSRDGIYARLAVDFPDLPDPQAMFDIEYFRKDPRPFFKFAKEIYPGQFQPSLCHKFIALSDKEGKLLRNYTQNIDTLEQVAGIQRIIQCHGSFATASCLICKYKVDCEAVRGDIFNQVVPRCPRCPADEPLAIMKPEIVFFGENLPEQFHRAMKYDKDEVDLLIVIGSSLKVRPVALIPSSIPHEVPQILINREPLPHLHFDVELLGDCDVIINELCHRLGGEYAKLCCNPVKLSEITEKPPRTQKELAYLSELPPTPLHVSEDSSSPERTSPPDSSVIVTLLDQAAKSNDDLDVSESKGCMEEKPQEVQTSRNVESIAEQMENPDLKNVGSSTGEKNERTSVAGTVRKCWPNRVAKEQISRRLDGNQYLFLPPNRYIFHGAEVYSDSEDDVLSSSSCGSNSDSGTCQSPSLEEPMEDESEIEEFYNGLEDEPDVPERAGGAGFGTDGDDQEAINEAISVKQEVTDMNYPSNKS

[9] = target: T1, NAD-dependent protein deacylase sirtuin-5, mitochondrial; assay: Binding affinity to human recombinant N-terminal strep2-tagged SIRT5 expressed in Escherichia coli BL21 (DE3) at 100 uM by SDS-PAGE/LC-MS based pull down assay
Outline: (§3)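 Streptavidin agarose (0.5 ml bed volume) loaded with biotinylated inhibitor (100 µM in PBS) for 30 min, then washed with PBST. Bound protein eluted with 200 mM NaOH; eluates analysed by SDS-PAGE and LC-MS.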
Target sequence in this assay (Q9NXA8 37-310 limits assumed): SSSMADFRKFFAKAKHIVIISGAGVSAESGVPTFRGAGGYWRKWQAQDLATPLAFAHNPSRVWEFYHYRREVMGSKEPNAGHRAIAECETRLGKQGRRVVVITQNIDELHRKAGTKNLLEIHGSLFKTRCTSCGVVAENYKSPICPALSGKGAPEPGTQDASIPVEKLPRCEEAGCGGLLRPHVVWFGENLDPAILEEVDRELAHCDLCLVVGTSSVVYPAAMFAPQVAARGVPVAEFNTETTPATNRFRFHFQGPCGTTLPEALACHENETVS

[10] = target: T2, NAD-dependent protein deacetylase sirtuin-2 (Homo sapiens); assay: Binding affinity to human recombinant N-terminal strep2-tagged SIRT2 (43 to 356 residues) expressed in Escherichia coli BL21 (DE3) at 100 uM by SDS-PAGE/LC-MS based pull down assay; outline: as §3
[11] = target: T1, NAD-dependent protein deacylase sirtuin-5, mitochondrial; assay: Competitive inhibition of human recombinant N-terminal Strep2-tagged SIRT5 expressed in Escherichia coli BL21 (DE3) using Abz-GVLK(glutaryl)AY(NO2)GV-NH2 as substrate in presence of NAD+ by fluorescence assay
Outline: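 Continuous trypsin-coupled fluorescence assay at 37°C: 10 nM SIRT5, 500 µM NAD+, 500 nM trypsin, 5% DMSO, 0.025-5 µM substrate, 0.01-20 µM inhibitor. Buffer: 20 mM Tris, 150 mM NaCl, 5 mM MgCl2, pH 7.8. Excitation 320 nm, emission 420 nm. Measured in duplicate; IC50 determined at 0.03 µM substrate by log(inhibitor) vs normalized response fit.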
Target sequence in this assay (Q9NXA8 whole entry, the tested form may be a part): as the sequence (Q9NXA8 whole entry, the tested form may be a part) above

[12] = target: T3, NAD-dependent protein deacetylase sirtuin-3, mitochondrial (Homo sapiens); assay: Binding affinity to human recombinant N-terminal strep2-tagged SIRT3 (114 to 380 residues) expressed in Escherichia coli BL21 (DE3) at 100 uM by SDS-PAGE/LC-MS based pull down assay; outline: as §3
[13] = target: T1, NAD-dependent protein deacylase sirtuin-5, mitochondrial; assay: Binding affinity to human N-terminal biotinylated SIRT5 assessed as dissociation rate constant by surface plasmon resonance spectroscopy; outline: as §2
Target sequence in this assay (Q9NXA8 37-310 limits assumed): as the sequence (Q9NXA8 37-310 limits assumed) above

[14] = target: T1, NAD-dependent protein deacylase sirtuin-5, mitochondrial; assay: Inhibition of SIRT5 (unknown origin) using GGQSLK[succ]FGKG as substrate after 30 mins
Target sequence in this assay (Q9NXA8 whole entry, the tested form may be a part): as the sequence (Q9NXA8 whole entry, the tested form may be a part) above

- IC50 [1]: 5600 nM
Compound: N#C/C(=C\c1ccc(-c2ccc(C(=O)O)cc2)o1)C(=O)Nc1ccc(C#N)c(F)c1

- IC50 [2]: 7500 nM
Compound: CC(=O)N[C@H]1CCCCNC(=O)CCCCCCC(=O)NCCCC[C@@H](C(=O)N[C@H](C(N)=O)[C@@H](C)O)NC(=O)[C@H](CCCCNC(=S)NCCC(=O)O)NC(=O)C[C@H](CCCNC(=N)N)NC1=O (Ac-K[β3hR][X67]KT-NH2; linker 1-4 via Suberoyl)

- inhibition [3]: inactive
- inhibition [4]: inactive
- Kd [5]: 0.01 nM
- IC50 [6]: 30.3 nM
- inhibition [7]: inactive
- inhibition [8]: inactive
Compound: CC(C)C[C@H](NC(=O)[C@@H](NC(=O)CNC(=O)c1ccccc1)C(C)C)C(=O)N[C@@H](CCCCNC(=O)C[C@H](Sc1ccc2ccccc2c1)C(=O)O)C(=O)N[C@@H](CCC(=O)O)C(=O)N[C@@H](Cc1ccc(O)cc1)C(=O)NCC(=O)N[C@H](C(N)=O)C(C)C (Bz-GVLK(X1)EYGV-NH2)

- Activity [9]: Active
- Activity [10]: inactive
- Kd [5]: 0.12 nM
- Ki [11]: 13.6 nM
- IC50 [6]: 19.1 nM
- Activity [12]: inactive
- koff [13]: 0.00015 s⁻¹
Compound: CC(C)C[C@H](NC(=O)[C@@H](NC(=O)CNC(=O)CCC(=O)NCCCOCCOCCOCCCNC(=O)CCCC[C@@H]1SC[C@@H]2NC(=O)N[C@@H]21)C(C)C)C(=O)N[C@@H](CCCCNC(=O)C[C@H](Sc1ccc2ccccc2c1)C(=O)O)C(=O)N[C@@H](CCC(=O)O)C(=O)N[C@@H](Cc1ccc(O)cc1)C(=O)NCC(=O)N[C@H](C(N)=O)C(C)C ({X2-Suc}-GVLK(X1)EYGV-NH2)

- IC50 [14]: 100 nM
- IC50 [6]: 453000 nM
Compound: O=C1c2c(O)cccc2Cc2cccc(O)c21 [ANTHRALIN]
